Measured values as given in ChEMBL document CHEMBL1165950, “Design and synthesis of new potent anticancer pyrazoles with high FLT3 kinase inhibitory selectivity” (Bioorg Med Chem, 2010).

Assays:
Assay type in all cases: functional
786-0 = test: Cytotoxicity against human 786-0 cells assessed as cell growth at 0.01 uM after 48 hrs by sulforhodamine B assay; details: 786-0, 48 h, read-out: Activity
Method in brief: (§1)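 NCI-60 five-dose screen. Cells were grown in RPMI 1640 with 5% FBS and 2 mM L-glutamine, plated at 5000–40,000 cells/well and preincubated for 24 h. Time-zero plates were TCA-fixed. DMSO-solubilized drug was added at five concentrations (10-fold or ½-log serial dilutions) for 48 h at 37 °C, 5% CO2. Cells were TCA-fixed, stained with 0.4% SRB and read at 515 nm. Percent growth used time-zero, control and test absorbances.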

CCRF-CEM [1] = test: Cytotoxicity against human CCRF-CEM cells assessed as cell growth at 1 uM after 48 hrs by sulforhodamine B assay; details: read-out: Activity; method in brief: as §1
HOP-92 = test: Cytotoxicity against human HOP92 cells assessed as cell growth at 10 uM after 48 hrs by sulforhodamine B assay; details: HOP-92, 48 h, read-out: Activity
U-251 = test: Cytotoxicity against human U251 cells assessed as cell growth at 100 nM after 48 hrs by sulforhodamine B assay; details: U-251, 48 h, read-out: Activity
SNB-19 = test: Cytotoxicity against human SNB19 cells assessed as cell growth at 0.01 uM after 48 hrs by sulforhodamine B assay; details: SNB-19, 48 h, read-out: Activity
COLO 205 = test: Cytotoxicity against human COLO205 cells assessed as cell growth at 0.001 uM after 48 hrs by sulforhodamine B assay; details: COLO 205, 48 h, read-out: Activity; method in brief: as §1
BT-549 = test: Cytotoxicity against human BT549 cells assessed as cell growth at 10 uM after 48 hrs by sulforhodamine B assay; details: BT-549, 48 h, read-out: Activity; method in brief: as §1
A549 = test: Cytotoxicity against human A549 cells assessed as cell growth at 100 nM after 48 hrs by sulforhodamine B assay; details: A549, 48 h, read-out: Activity; method in brief: as §1
CCRF-CEM [2] = test: Cytotoxicity against human CCRF-CEM cells assessed as cell growth at 10 uM after 48 hrs by sulforhodamine B assay; details: read-out: Activity; method in brief: as §1
OVCAR-5 = test: Growth inhibition of human OVCAR5 cells after 48 hrs by sulforhodamine B assay; details: OVCAR-5, 48 h; for CC50: read-out: LC50 (the source's name)
Method in brief: (§2)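 NCI 60-cell screen, five-dose mode. Cells grown in RPMI 1640 with 5% FBS and 2 mM L-glutamine and plated at 5000-40,000 cells/well according to doubling time. After 24 h preincubation, a Tz plate was TCA-fixed. Five concentrations (10-fold or 1/2 log dilutions) were applied for 48 h at 37 °C. SRB staining read at 515 nm. IC50 taken from [(Ti-Tz)/(C-Tz)]×100 = 50.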

IGROV-1 [3] = test: Cytotoxicity against human IGROV1 cells assessed as cell growth at 1 uM after 48 hrs by sulforhodamine B assay; details: IGROV-1, 48 h, read-out: Activity
SK-MEL-28 = test: Cytotoxicity against human SK-MEL-28 cells assessed as cell growth at 10 uM; details: read-out: Activity
Method in brief: (§3)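 NCI-60 screen: cells grown in RPMI 1640 with 5% FBS and 2 mM L-glutamine, plated at 5000–40,000 cells/well according to doubling time, and preincubated 24 h at 37 °C, 5% CO2. The single 10 µM dose (DMSO stock) was added, then incubated 48 h. Cells were TCA-fixed and stained with 0.4% SRB, read at 515 nm, and growth % calculated against time-zero and control plates.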

OVCAR-3 = test: Cytotoxicity against human OVCAR-3 cells assessed as cell growth at 0.001 uM after 48 hrs by sulforhodamine B assay; details: OVCAR-3, 48 h, read-out: Activity
[4] = Growth inhibition of human […] cells after 48 hrs by sulforhodamine B assay; details: for CC50: read-out: LC50 (the source's name); method in brief: as §2
HT-29 = test: Cytotoxicity against human HT-29 cells assessed as cell growth at 100 nM after 48 hrs by sulforhodamine B assay; details: HT-29, 48 h, read-out: Activity
MDA-MB-468 = test: Growth inhibition of human MDA-MB-468 cells after 48 hrs by sulforhodamine B assay; details: MDA-MB-468, 48 h; method in brief: as §2
CAKI-1 = test: Cytotoxicity against human Caki1 cells assessed as cell growth at 0.001 uM after 48 hrs by sulforhodamine B assay; details: CAKI-1, 48 h, read-out: Activity
IGROV-1 [5] = test: Cytotoxicity against human IGROV1 cells assessed as cell growth at 10 uM; details: read-out: Activity
Method in brief: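 Single-dose NCI-60 screen at 10 µM. Cells were grown in RPMI 1640 with 5% FBS and 2 mM L-glutamine, then treated for 48 h at 37 °C. Protein was measured by SRB staining with absorbance at 515 nm. Percentage growth was recorded, and inhibition percentage was calculated as 100 minus growth percentage.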

M14 = test: Growth inhibition of human M14 cells after 48 hrs by sulforhodamine B assay; details: M14, 48 h; for CC50: read-out: LC50 (the source's name); method in brief: as §2
UO-31 = test: Growth inhibition of human UO31 cells after 48 hrs by sulforhodamine B assay; details: UO-31, 48 h; for CC50: read-out: LC50 (the source's name); method in brief: as §2
NCI-H522 = test: Cytotoxicity against human NCI-H522 cells assessed as cell growth at 10 uM after 48 hrs by sulforhodamine B assay; details: NCI-H522, 48 h, read-out: Activity
SN12C [6] = test: Cytotoxicity against human SN12C cells assessed as cell growth at 100 nM after 48 hrs by sulforhodamine B assay; details: read-out: Activity
K562 = test: Cytotoxicity against human K562 cells assessed as cell growth at 0.001 uM after 48 hrs by sulforhodamine B assay; details: K562, 48 h, read-out: Activity
SN12C [7] = test: Cytotoxicity against human SN12C cells assessed as cell growth at 0.01 uM after 48 hrs by sulforhodamine B assay; details: read-out: Activity
KM12 = test: Cytotoxicity against human KM12 cells assessed as cell growth at 0.01 uM after 48 hrs by sulforhodamine B assay; details: KM12, 48 h, read-out: Activity
SK-MEL-2 = test: Cytotoxicity against human SK-MEL-2 cells assessed as cell growth at 10 uM; details: read-out: Activity; method in brief: as §3
SK-MEL-5 = test: Cytotoxicity against human SK-MEL-5 cells assessed as cell growth at 10 uM after 48 hrs by sulforhodamine B assay; details: SK-MEL-5, 48 h, read-out: Activity
SF-268 = test: Growth inhibition of human SF268 cells after 48 hrs by sulforhodamine B assay; details: SF-268, 48 h; for CC50: read-out: LC50 (the source's name); method in brief: as §2
Malme-3M = test: Cytotoxicity against human MALME-3M cells assessed as cell growth at 10 uM after 48 hrs by sulforhodamine B assay; details: read-out: Activity
PC-3 = test: Cytotoxicity against human PC3 cells assessed as cell growth at 100 nM after 48 hrs by sulforhodamine B assay; details: PC-3, 48 h, read-out: Activity

COc1cc(C)cc(-c2nn(CC#N)cc2-c2ccnc(-c3ccc(N(C)C)cc3)c2)c1
growth at 0.01 µM (786-0): 96%
growth at 1 µM (CCRF-CEM [1]): 16%
growth at 10 µM (HOP-92): -13%
growth at 0.1 µM (U-251): 16%
growth at 0.01 µM (SNB-19): 97%
growth at 0.001 µM (COLO 205): 107%
growth at 10 µM (BT-549): -30%
growth at 0.1 µM (A549): 36%
growth at 10 µM (CCRF-CEM [2]): 10%
GI50 (OVCAR-5): 3.98 µM
TGI (OVCAR-5): > 100 µM
CC50 (OVCAR-5): > 100 µM
growth at 1 µM (IGROV-1 [3]): 5%
growth at 10 µM (SK-MEL-28): 32.4%
growth at 0.001 µM (OVCAR-3): 106%
GI50 [4]: 1.36 µM
TGI [4]: 10.7 µM
CC50 [4]: > 100 µM
growth at 0.1 µM (HT-29): 25%
GI50 (MDA-MB-468): 0.181 µM
LC50 (concentration giving 50% net cell kill) (MDA-MB-468): 7.24 µM
TGI (MDA-MB-468): 0.635 µM
growth at 0.001 µM (CAKI-1): 102%
growth at 10 µM (IGROV-1 [5]): 13.1%
GI50 (M14): 0.258 µM
TGI (M14): 0.769 µM
CC50 (M14): > 100 µM
GI50 (UO-31): 0.619 µM
TGI (UO-31): 98.7 µM
CC50 (UO-31): > 100 µM
growth at 10 µM (NCI-H522): -64%
growth at 0.1 µM (SN12C [6]): 44%
growth at 0.001 µM (K562): 66%
growth at 0.01 µM (SN12C [7]): 90%
growth at 0.01 µM (KM12): 89%
growth at 10 µM (SK-MEL-2): 40.8%
growth at 10 µM (SK-MEL-5): -66%
GI50 (SF-268): 0.478 µM
TGI (SF-268): 8.9 µM
CC50 (SF-268): > 100 µM
growth at 10 µM (Malme-3M): 5%
growth at 0.1 µM (PC-3): 14%

Cc1cc(O)cc(-c2nn(CC#N)cc2-c2ccnc(-c3ccc(Oc4ccccc4)cc3)c2)c1
growth at 0.01 µM (786-0): 95%
growth at 1 µM (CCRF-CEM [1]): 6%
growth at 10 µM (HOP-92): -65%
growth at 0.1 µM (U-251): 88%
growth at 0.01 µM (SNB-19): 100%
growth at 0.001 µM (COLO 205): 107%
growth at 10 µM (BT-549): -81%
growth at 0.1 µM (A549): 87%
growth at 10 µM (CCRF-CEM [2]): 14%
GI50 (OVCAR-5): 4.84 µM
TGI (OVCAR-5): 19.2 µM
CC50 (OVCAR-5): 48.3 µM
growth at 1 µM (IGROV-1 [3]): -64%
growth at 10 µM (SK-MEL-28): 63.3%
growth at 0.001 µM (OVCAR-3): 92%
GI50 [4]: 2.25 µM
TGI [4]: 6.52 µM
CC50 [4]: > 100 µM
growth at 0.1 µM (HT-29): 91%
GI50 (MDA-MB-468): 1.79 µM
LC50 (concentration giving 50% net cell kill) (MDA-MB-468): 8.28 µM
TGI (MDA-MB-468): 3.85 µM
growth at 0.001 µM (CAKI-1): 101%
growth at 10 µM (IGROV-1 [5]): 72.2%
GI50 (M14): 1.7 µM
TGI (M14): 3.12 µM
CC50 (M14): 5.73 µM
GI50 (UO-31): 2.18 µM
TGI (UO-31): 6.54 µM
CC50 (UO-31): 31.7 µM
growth at 10 µM (NCI-H522): -93%
growth at 0.1 µM (SN12C [6]): 86%
growth at 0.001 µM (K562): 63%
growth at 0.01 µM (SN12C [7]): 88%
growth at 0.01 µM (KM12): 94%
growth at 10 µM (SK-MEL-2): 73.9%
growth at 10 µM (SK-MEL-5): -100%
GI50 (SF-268): 3.96 µM
TGI (SF-268): 15.5 µM
CC50 (SF-268): 41.4 µM
growth at 10 µM (Malme-3M): -72%
growth at 0.1 µM (PC-3): 81%
